# Experimental data: ChEMBL document CHEMBL5058577, “EUbOPEN Chemogenomics Library 2 (Multiplex)” (2022)
# Test system: Fibroblast
# Assay: Multiplex assay against human fibroblast
# Format: toxicity, cell-based
# Summary of the method: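 At seeding, live cells were stained with Hoechst33342, BioTracker Green Microtubule Cytoskeleton Dye, MitoTracker Red and Annexin V Alexa Fluor 680. After compound addition they were imaged on a CQ1 microscope at 37°C and 5% CO2, and CellPathfinder machine-learning gating sorted them into Hoechst high-intensity objects or normal cells, with normal cells further split into healthy, pyknosed or fragmented nuclei and pyknosed cells into mitotic or apoptotic. Tubulin, mitochondrial-mass and membrane-permeability phenotypes are given as per cents of cells with healthy nuclei.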
# [1] = 12 h, 1 µM, compound concentration 1 uM, replicate 1
# [2] = 12 h, 1 µM, compound concentration 1 uM, replicate 2
# [3] = 12 h, 10 µM, compound concentration 10 uM, replicate 1
# [4] = 12 h, 10 µM, compound concentration 10 uM, replicate 2
# [5] = 24 h, 1 µM, compound concentration 1 uM, replicate 1
# [6] = 24 h, 1 µM, compound concentration 1 uM, replicate 2
# [7] = 24 h, 10 µM, compound concentration 10 uM, replicate 1
# [8] = 24 h, 10 µM, compound concentration 10 uM, replicate 2
# [9] = 48 h, 1 µM, compound concentration 1 uM, replicate 1
# [10] = 48 h, 1 µM, compound concentration 1 uM, replicate 2
# [11] = 48 h, 10 µM, compound concentration 10 uM, replicate 1
# [12] = 48 h, 10 µM, compound concentration 10 uM, replicate 2
compound,measurement,setting,value
O=c1nc2[nH]c3ccccc3nc-2c(=O)[nH]1 [ALLOXAZINE],Population Apoptotic (%),[1],56%
same,Population Fragmented Nuclei (%),[1],16%
same,Population Healthy Nuclei (%),[1],67%
same,Population Hoechst High Intensity Objects (%),[1],5%
same,Population Membrane Permeable-Phenotype (%),[1],0%
same,Population Mitochondria Different-Phenotype (%),[1],2%
same,Population Mitotic Cells (%),[1],43%
same,Population Normal (%),[1],94%
same,Population Pyknosed Nuclei (%),[1],16%
same,Population Tubulin-Different-Phenotype (%),[1],23%
same,Total Cell Count,[1],193
same,Population Apoptotic (%),[2],37%
same,Population Fragmented Nuclei (%),[2],26%
same,Population Healthy Nuclei (%),[2],50%
same,Population Hoechst High Intensity Objects (%),[2],3%
same,Population Membrane Permeable-Phenotype (%),[2],6%
same,Population Mitochondria Different-Phenotype (%),[2],3%
same,Population Mitotic Cells (%),[2],62%
same,Population Normal (%),[2],96%
same,Population Pyknosed Nuclei (%),[2],23%
same,Population Tubulin-Different-Phenotype (%),[2],33%
same,Total Cell Count,[2],131
same,Population Apoptotic (%),[3],33%
same,Population Fragmented Nuclei (%),[3],23%
same,Population Healthy Nuclei (%),[3],60%
same,Population Hoechst High Intensity Objects (%),[3],4%
same,Population Membrane Permeable-Phenotype (%),[3],3%
same,Population Mitochondria Different-Phenotype (%),[3],5%
same,Population Mitotic Cells (%),[3],66%
same,Population Normal (%),[3],95%
same,Population Pyknosed Nuclei (%),[3],15%
same,Population Tubulin-Different-Phenotype (%),[3],23%
same,Total Cell Count,[3],158
same,Population Apoptotic (%),[4],41%
same,Population Fragmented Nuclei (%),[4],41%
same,Population Healthy Nuclei (%),[4],38%
same,Population Hoechst High Intensity Objects (%),[4],1%
same,Population Mitochondria Different-Phenotype (%),[4],15%
same,Population Mitotic Cells (%),[4],58%
same,Population Normal (%),[4],98%
same,Population Pyknosed Nuclei (%),[4],20%
same,Population Tubulin-Different-Phenotype (%),[4],57%
same,Total Cell Count,[4],86
same,Population Apoptotic (%),[5],52%
same,Population Fragmented Nuclei (%),[5],17%
same,Population Healthy Nuclei (%),[5],69%
same,Population Hoechst High Intensity Objects (%),[5],3%
same,Population Membrane Permeable-Phenotype (%),[5],0%
same,Population Mitochondria Different-Phenotype (%),[5],2%
same,Population Mitotic Cells (%),[5],47%
same,Population Normal (%),[5],96%
same,Population Pyknosed Nuclei (%),[5],12%
same,Population Tubulin-Different-Phenotype (%),[5],21%
same,Total Cell Count,[5],190
same,Population Apoptotic (%),[6],36%
same,Population Fragmented Nuclei (%),[6],31%
same,Population Healthy Nuclei (%),[6],41%
same,Population Hoechst High Intensity Objects (%),[6],4%
same,Population Membrane Permeable-Phenotype (%),[6],2%
same,Population Mitochondria Different-Phenotype (%),[6],0%
same,Population Mitotic Cells (%),[6],63%
same,Population Normal (%),[6],95%
same,Population Pyknosed Nuclei (%),[6],27%
same,Population Tubulin-Different-Phenotype (%),[6],31%
same,Total Cell Count,[6],114
same,Population Apoptotic (%),[7],47%
same,Population Fragmented Nuclei (%),[7],19%
same,Population Healthy Nuclei (%),[7],64%
same,Population Hoechst High Intensity Objects (%),[7],3%
same,Population Membrane Permeable-Phenotype (%),[7],0%
same,Population Mitochondria Different-Phenotype (%),[7],2%
same,Population Mitotic Cells (%),[7],52%
same,Population Normal (%),[7],96%
same,Population Pyknosed Nuclei (%),[7],15%
same,Population Tubulin-Different-Phenotype (%),[7],22%
same,Total Cell Count,[7],153
same,Population Apoptotic (%),[8],64%
same,Population Fragmented Nuclei (%),[8],45%
same,Population Healthy Nuclei (%),[8],32%
same,Population Mitochondria Different-Phenotype (%),[8],7%
same,Population Mitotic Cells (%),[8],35%
same,Population Pyknosed Nuclei (%),[8],21%
same,Population Tubulin-Different-Phenotype (%),[8],50%
same,Total Cell Count,[8],82
same,Population Apoptotic (%),[9],71%
same,Population Fragmented Nuclei (%),[9],14%
same,Population Healthy Nuclei (%),[9],72%
same,Population Hoechst High Intensity Objects (%),[9],9%
same,Population Membrane Permeable-Phenotype (%),[9],0%
same,Population Mitochondria Different-Phenotype (%),[9],1%
same,Population Mitotic Cells (%),[9],28%
same,Population Normal (%),[9],90%
same,Population Pyknosed Nuclei (%),[9],13%
same,Population Tubulin-Different-Phenotype (%),[9],23%
same,Total Cell Count,[9],178
same,Population Apoptotic (%),[10],39%
same,Population Fragmented Nuclei (%),[10],30%
same,Population Healthy Nuclei (%),[10],48%
same,Population Hoechst High Intensity Objects (%),[10],3%
same,Population Membrane Permeable-Phenotype (%),[10],9%
same,Population Mitotic Cells (%),[10],60%
same,Population Normal (%),[10],96%
same,Population Pyknosed Nuclei (%),[10],20%
same,Population Tubulin-Different-Phenotype (%),[10],56%
same,Total Cell Count,[10],114
same,Population Apoptotic (%),[11],55%
same,Population Fragmented Nuclei (%),[11],26%
same,Population Healthy Nuclei (%),[11],61%
same,Population Hoechst High Intensity Objects (%),[11],6%
same,Population Membrane Permeable-Phenotype (%),[11],2%
same,Population Mitochondria Different-Phenotype (%),[11],3%
same,Population Mitotic Cells (%),[11],44%
same,Population Normal (%),[11],93%
same,Population Pyknosed Nuclei (%),[11],11%
same,Population Tubulin-Different-Phenotype (%),[11],29%
same,Total Cell Count,[11],164
same,Population Apoptotic (%),[12],45%
same,Population Fragmented Nuclei (%),[12],49%
same,Population Healthy Nuclei (%),[12],36%
same,Population Hoechst High Intensity Objects (%),[12],2%
same,Population Membrane Permeable-Phenotype (%),[12],3%
same,Population Mitochondria Different-Phenotype (%),[12],17%
same,Population Mitotic Cells (%),[12],54%
same,Population Normal (%),[12],97%
same,Population Pyknosed Nuclei (%),[12],13%
same,Population Tubulin-Different-Phenotype (%),[12],51%
same,Total Cell Count,[12],81
